Legend:
[1] = system: Human immunodeficiency virus 1; test: Antiviral activity against HIV1 NL4-3 infected in human MT2 cells measured after 3 to 4 days by luciferase reporter gene assay; format: functional, organism-based; settings: Human immunodeficiency virus 1, NL4-3, MT2
[2] = Cytotoxicity against human MT2 cells measured after 4 days by XTT assay; format: cell-based
Summary of the method: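 MT-2 cell viability measured by XTT after 4 days of compound exposure, run in parallel with the antiviral assay; CC50 from n ≥ 2 determinations.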

[3] = Permeability of the compound in pH 7.4 buffer at 100 uM measured after 4 hrs by sandwich-PAMPA; format: ADME; settings: read-out: permeability
Summary of the method: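 Parallel artificial membrane permeability: compound at 100 μM in donor buffer pH 7.4, permeating to acceptor through artificial membrane over 4 h; donor, acceptor and t0 solutions read by UV plate reader; triplicate.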

[4] = Stability of the compound in human liver microsomes assessed as parent compound remaining at 0.5 uM measured after 10 mins in presence of NADPH by LC-MS/MS analysis; format: ADME, Microsome; settings: read-out: Stability
Summary of the method: (§1)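 CYP-mediated turnover: 0.5 μM compound with human or rat liver microsomes (1 mg/mL) in 100 mM sodium phosphate pH 7.4, 6.6 mM MgCl2, 37 °C; started with NADPH, DMSO 0.014%. Samples quenched at 0 and 10 min; parent remaining by LC-MS/MS; duplicate.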

[5] = Stability of the compound in rat liver microsomes assessed as parent compound remaining at 0.5 uM measured after 10 mins in presence of NADPH by LC-MS/MS analysis; format: ADME, Microsome; settings: read-out: Stability; summary of the method: as §1
[6] = Therapeutic index, ratio of CC50 for human MT2 cells to EC50 for HIV1 NL4-3 infected in human MT2 cells; format: toxicity, cell-based; settings: read-out: Ratio CC50/EC50
[7] = system: Human immunodeficiency virus 1; test: Antiviral activity against HIV1 NL4-3 infected in human MT2 cells measured after 3 to 4 days in presence of human serum albumin by luciferase reporter gene assay; format: functional, organism-based; settings: Human immunodeficiency virus 1, NL4-3, MT2
[8] = system: Human immunodeficiency virus 1; test: Selectivity ratio of EC50 for HIV1 NL4-3 infected in human MT2 cells in presence of human serum albumin to EC50 for HIV1 NL4-3 infected in human MT2 cells in absence of human serum albumin; format: functional
[9] = Cmax in Sprague-Dawley rat at 1 mg/kg, iv infusion for 10 mins or 5 mg/kg, po administered via gavage by LC-MS/MS analysis; format: ADME, organism-based; settings: in vivo
Summary of the method: (§2)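 Rats given iv via implanted venous cannula as 10 min infusion, or oral gavage after overnight fast; vehicle 10% dimethylacetamide/90% PEG400 for both routes. Plasma from venous-port blood, treated with CH3CN containing internal standard, analysed by LC-MS/MS; oral plasma levels followed 24 h after 5 mg/kg. Parameters by noncompartmental analysis of concentration-time data.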

[10] = Tmax in Sprague-Dawley rat at 1 mg/kg, iv infusion for 10 mins or 5 mg/kg, po administered via gavage by LC-MS/MS analysis; format: ADME, organism-based; settings: in vivo; summary of the method: as §2
[11] = AUC (0 to 24 hrs) in Sprague-Dawley rat at 1 mg/kg, iv infusion for 10 mins or 5 mg/kg, po administered via gavage by LC-MS/MS analysis; format: ADME, organism-based; settings: in vivo; summary of the method: as §2
[12] = Half life in Sprague-Dawley rat at 1 mg/kg, iv infusion for 10 mins or 5 mg/kg, po administered via gavage by LC-MS/MS analysis; format: ADME, organism-based; settings: in vivo; summary of the method: as §2
[13] = Clearance in Sprague-Dawley rat at 1 mg/kg, iv infusion for 10 mins or 5 mg/kg, po administered via gavage by LC-MS/MS analysis; format: ADME, organism-based; settings: in vivo; summary of the method: as §2
[14] = Volume of distribution at steady state in Sprague-Dawley rat at 1 mg/kg, iv infusion for 10 mins or 5 mg/kg, po administered via gavage by LC-MS/MS analysis; format: ADME, organism-based; settings: in vivo, read-out: Vdss; summary of the method: as §2
[15] = Oral bioavailability in Sprague-Dawley rat at 5 mg/kg administered via gavage by LC-MS/MS analysis; format: ADME, organism-based; settings: in vivo; summary of the method: as §2

EC50 [1]: 6 nM
Papp at 4 h, 100 µM [3]: 47.1 ×10⁻⁶ cm/s
remaining at 10 min, 0.5 µM [4]: 95%
remaining at 10 min, 0.5 µM [5]: 97%
EC50 [7]: 30 nM
Cmax [9]: 1290 nM
Tmax [10]: 3 h
AUC(0-t) [11]: 6.3 µM·h
half-life [12]: 4.1 h
clearance [13]: 7.1 mL/min/kg
Vd [14]: 0.5 L/kg
bioavailability [15]: 32%
Compound: Cc1ccccc1-c1cccc(-c2cc3nc(C)c([C@H](OC(C)(C)C)C(=O)O)c(-c4cc(F)c5c(c4C)CCCO5)n3n2)c1
CC50 at 96 h [2]: 28200 nM
selectivity ratio [6]: 4690
Ratio EC50 [8]: 5
